Series [1] deals with Serine/threonine-protein kinase pim-3 (Homo sapiens, UniProt Q86V86). The series can be described thus: Inhibition of human PIM3 using RSRHSSYPAGT as substrate in presence of [gamma-33P]-ATP.
Series [2] has as its target Death-associated protein kinase 1 (Homo sapiens, UniProt P53355). The series can be described thus: Activation of human DAPK1 using KKLNRTLSFAEPG as substrate in presence of [gamma-33P]-ATP.
Series [3] has as its target Albumin (Bos taurus, UniProt P02769). Nature of the series: Binding affinity to bovine serum albumin by tryptophan quenching based HTS assay. The series is classed as ADME. In a few lines:
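Bovine serum albumin binding screened in HTS format by quenching of intrinsic BSA tryptophan fluorescence, Ex/Em 280/340 nm; IC50 derived from the quenching response.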

The species named for series [4] is Danio rerio. The series can be described thus: Induction of morphological changes in 6 hrs post fertilized zebra fish embryo assessed as defect in notochord development up to 200 uM by microscopic method. The class given is functional. The essentials:
(§1)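 Embryos staged and placed in 12-well plates in E3 medium with 1% DMSO within 6 hpf, ~30 embryos per well. Continuous exposure from 6–30 hpf at varied concentrations up to 200 uM. For the timing window, 100 uM exposure began at different developmental times and all embryos were scored at 30 hpf. Notochord, somite and tail phenotypes were scored by microscopy.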

Series [5] is filed under the species Danio rerio. The series can be described thus: Induction of morphological changes in 6 hrs post fertilized zebra fish embryo assessed as defect in tail musculature by measuring downward c-bend of body axis up to 200 uM by microscopic method. The class given is functional. In a few lines: as §1
The species named for series [6] is Homo sapiens. The series can be described thus: Substrate activity at P-gp in human […] cells assessed as intracellular rhodamine123 accumulation at 50 uM after 2 hrs by fluorescence-based HTS assay. The class given is cell-based. In a few lines: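 MDA-MB-231 breast cancer cells in 96-well plates were pretreated with compound for 2 h, then intracellular rhodamine 123 accumulation was measured by fluorescence (Ex/Em 485/528). Verapamil at 20 uM served as positive control.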

The species entered for series [7] is Danio rerio. The series can be described thus: Induction of morphological changes in 30 hrs post fertilized zebra fish embryo assessed as defect in notochord development up to 200 uM by microscopic method. The class given is functional. In a few lines: as §1
The species entered for series [8] is Danio rerio. Nature of the series: Induction of morphological changes in 30 hrs post fertilized zebra fish embryo assessed as defect in tail musculature by measuring downward c-bend of body axis up to 200 uM by microscopic method. The series is classed as functional. The essentials:
as §1

Series [9] is filed under the species Danio rerio. Nature of the series: Induction of morphological changes in 6 to 14 hrs post fertilized zebra fish embryo assessed as defect in notochord development at 100 uM by microscopic method. The series is classed as functional. The essentials:
as §1

For series [10], the species on record is Danio rerio. The series can be described thus: Induction of morphological changes in 6 to 14 hrs post fertilized zebra fish embryo assessed as defect in somite development at 100 uM by microscopic method. The class given is functional. The essentials: as §1
The species entered for series [11] is Danio rerio. Nature of the series: Induction of morphological changes in 22 hrs post fertilized zebra fish embryo at 100 uM by microscopic method. The class given is functional. The essentials: as §1
The species named for series [12] is Danio rerio. The series can be described thus: Induction of morphological changes in 14 hrs post fertilized zebra fish embryo assessed as defect in notochord development at 100 uM by microscopic method. The series is classed as functional. The essentials: as §1
For series [13], the species on record is Danio rerio. Nature of the series: Induction of morphological changes in 14 hrs post fertilized zebra fish embryo assessed as defect in somite development at 100 uM by microscopic method. The series is classed as functional. The essentials: as §1
The species named for series [14] is Danio rerio. The series can be described thus: Toxicity in 6 to 30 hrs post fertilized zebra fish embryo assessed as death at 200 uM by microscopic method. The settings on record: zebrafish. In a few lines: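 Staged zebrafish embryos placed in 12-well plates in E3 embryo medium within 6 hpf and exposed from 6 to 30 hpf in E3 with 1% DMSO, with or without compound, ~30 embryos per group (at most 30 per well). Wells were inspected under a dissecting microscope, and death was scored as loss of embryonic structure.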

For series [15], the species on record is Danio rerio. Nature of the series: Induction of morphological changes in 30 to 48 hrs post fertilized zebra fish embryo by microscopic method. The series is classed as functional.
The target in series [16] is Serine/threonine-protein kinase pim-1 (Homo sapiens) (UniProt P11309). Nature of the series: Inhibition of human PIM1 using KKRNRTLTK as substrate in presence of [gamma-33P]-ATP.
In series [17] the target is Serine/threonine-protein kinase pim-2 (Homo sapiens) (UniProt Q9P1W9). The series can be described thus: Inhibition of human PIM2 using RSRHSSYPAGT as substrate in presence of [gamma-33P]-ATP.
Series [18] has as its target Death-associated protein kinase 2 (Homo sapiens) (UniProt Q9UIK4). The series can be described thus: Activation of human DAPK2 using KKLNRTLSFAEPG as substrate in presence of [gamma-33P]-ATP.
Series [19] addresses Death-associated protein kinase 3 (Homo sapiens) (UniProt O43293). The series can be described thus: Activation of human DAPK3 using KKLNRTLSFAEPG as substrate in presence of [gamma-33P]-ATP.

Molecules are shown by their SMILES. The source made the active and inactive calls. No cut-off for these calls is given here.

Sequence of Death-associated protein kinase 3 (Homo sapiens) (O43293 whole entry, looked up): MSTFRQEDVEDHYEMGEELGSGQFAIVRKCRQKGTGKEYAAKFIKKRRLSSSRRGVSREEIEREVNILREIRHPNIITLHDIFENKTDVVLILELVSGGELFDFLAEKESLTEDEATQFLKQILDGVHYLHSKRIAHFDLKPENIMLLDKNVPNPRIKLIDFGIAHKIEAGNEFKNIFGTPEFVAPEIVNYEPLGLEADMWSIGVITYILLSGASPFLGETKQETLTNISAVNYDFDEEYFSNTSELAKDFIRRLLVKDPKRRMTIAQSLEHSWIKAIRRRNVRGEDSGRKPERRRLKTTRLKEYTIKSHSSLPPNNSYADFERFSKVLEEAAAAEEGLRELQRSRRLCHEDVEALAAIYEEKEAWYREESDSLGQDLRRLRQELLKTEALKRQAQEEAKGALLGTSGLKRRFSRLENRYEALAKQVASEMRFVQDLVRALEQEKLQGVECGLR
Sequence of Serine/threonine-protein kinase pim-2 (Homo sapiens) (Q9P1W9 whole entry, looked up): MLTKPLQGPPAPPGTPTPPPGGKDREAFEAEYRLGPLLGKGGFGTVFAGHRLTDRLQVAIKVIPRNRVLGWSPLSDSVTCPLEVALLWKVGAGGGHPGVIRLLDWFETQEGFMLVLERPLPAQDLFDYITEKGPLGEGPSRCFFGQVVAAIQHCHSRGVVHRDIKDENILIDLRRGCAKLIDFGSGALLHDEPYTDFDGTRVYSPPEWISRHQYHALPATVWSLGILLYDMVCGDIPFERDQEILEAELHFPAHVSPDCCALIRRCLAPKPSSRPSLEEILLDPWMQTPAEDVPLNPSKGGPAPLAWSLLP
Sequence of Albumin (P02769 whole entry): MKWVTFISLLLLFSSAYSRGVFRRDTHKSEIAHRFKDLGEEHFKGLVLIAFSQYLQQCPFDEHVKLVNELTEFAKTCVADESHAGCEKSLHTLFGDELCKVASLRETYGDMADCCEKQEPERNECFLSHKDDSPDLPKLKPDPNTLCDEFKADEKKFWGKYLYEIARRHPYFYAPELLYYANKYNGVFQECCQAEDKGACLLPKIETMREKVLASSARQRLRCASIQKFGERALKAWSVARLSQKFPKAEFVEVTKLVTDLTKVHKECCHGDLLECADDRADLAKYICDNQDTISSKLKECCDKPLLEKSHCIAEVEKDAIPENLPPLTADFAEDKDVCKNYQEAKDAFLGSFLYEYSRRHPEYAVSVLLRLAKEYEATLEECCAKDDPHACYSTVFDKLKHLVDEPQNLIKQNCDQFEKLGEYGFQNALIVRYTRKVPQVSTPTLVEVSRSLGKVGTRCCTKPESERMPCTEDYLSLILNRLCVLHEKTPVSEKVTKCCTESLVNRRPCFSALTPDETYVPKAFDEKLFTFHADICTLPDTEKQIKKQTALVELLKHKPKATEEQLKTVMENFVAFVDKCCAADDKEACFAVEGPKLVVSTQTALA
Sequence of Death-associated protein kinase 2 (Homo sapiens) (Q9UIK4 whole entry, looked up): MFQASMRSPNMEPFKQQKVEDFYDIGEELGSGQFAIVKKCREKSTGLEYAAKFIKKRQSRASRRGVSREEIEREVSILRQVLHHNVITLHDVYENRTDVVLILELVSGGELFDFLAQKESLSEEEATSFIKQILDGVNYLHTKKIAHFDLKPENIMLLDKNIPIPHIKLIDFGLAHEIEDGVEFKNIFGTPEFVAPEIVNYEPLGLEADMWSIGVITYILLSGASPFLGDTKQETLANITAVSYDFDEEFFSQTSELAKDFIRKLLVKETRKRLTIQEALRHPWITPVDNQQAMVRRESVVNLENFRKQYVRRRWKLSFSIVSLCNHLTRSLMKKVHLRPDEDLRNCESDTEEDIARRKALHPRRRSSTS
Sequence of Serine/threonine-protein kinase pim-1 (Homo sapiens) (P11309 whole entry, looked up): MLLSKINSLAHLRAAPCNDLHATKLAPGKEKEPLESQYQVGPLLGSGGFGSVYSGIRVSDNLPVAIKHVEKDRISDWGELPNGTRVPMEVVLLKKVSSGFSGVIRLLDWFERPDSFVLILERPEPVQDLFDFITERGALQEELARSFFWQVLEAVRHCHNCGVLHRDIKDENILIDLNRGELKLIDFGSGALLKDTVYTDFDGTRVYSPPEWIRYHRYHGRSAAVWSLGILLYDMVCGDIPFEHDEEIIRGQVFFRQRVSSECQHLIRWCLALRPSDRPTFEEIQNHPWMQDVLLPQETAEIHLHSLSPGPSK
Sequence of Death-associated protein kinase 1 (P53355 whole entry): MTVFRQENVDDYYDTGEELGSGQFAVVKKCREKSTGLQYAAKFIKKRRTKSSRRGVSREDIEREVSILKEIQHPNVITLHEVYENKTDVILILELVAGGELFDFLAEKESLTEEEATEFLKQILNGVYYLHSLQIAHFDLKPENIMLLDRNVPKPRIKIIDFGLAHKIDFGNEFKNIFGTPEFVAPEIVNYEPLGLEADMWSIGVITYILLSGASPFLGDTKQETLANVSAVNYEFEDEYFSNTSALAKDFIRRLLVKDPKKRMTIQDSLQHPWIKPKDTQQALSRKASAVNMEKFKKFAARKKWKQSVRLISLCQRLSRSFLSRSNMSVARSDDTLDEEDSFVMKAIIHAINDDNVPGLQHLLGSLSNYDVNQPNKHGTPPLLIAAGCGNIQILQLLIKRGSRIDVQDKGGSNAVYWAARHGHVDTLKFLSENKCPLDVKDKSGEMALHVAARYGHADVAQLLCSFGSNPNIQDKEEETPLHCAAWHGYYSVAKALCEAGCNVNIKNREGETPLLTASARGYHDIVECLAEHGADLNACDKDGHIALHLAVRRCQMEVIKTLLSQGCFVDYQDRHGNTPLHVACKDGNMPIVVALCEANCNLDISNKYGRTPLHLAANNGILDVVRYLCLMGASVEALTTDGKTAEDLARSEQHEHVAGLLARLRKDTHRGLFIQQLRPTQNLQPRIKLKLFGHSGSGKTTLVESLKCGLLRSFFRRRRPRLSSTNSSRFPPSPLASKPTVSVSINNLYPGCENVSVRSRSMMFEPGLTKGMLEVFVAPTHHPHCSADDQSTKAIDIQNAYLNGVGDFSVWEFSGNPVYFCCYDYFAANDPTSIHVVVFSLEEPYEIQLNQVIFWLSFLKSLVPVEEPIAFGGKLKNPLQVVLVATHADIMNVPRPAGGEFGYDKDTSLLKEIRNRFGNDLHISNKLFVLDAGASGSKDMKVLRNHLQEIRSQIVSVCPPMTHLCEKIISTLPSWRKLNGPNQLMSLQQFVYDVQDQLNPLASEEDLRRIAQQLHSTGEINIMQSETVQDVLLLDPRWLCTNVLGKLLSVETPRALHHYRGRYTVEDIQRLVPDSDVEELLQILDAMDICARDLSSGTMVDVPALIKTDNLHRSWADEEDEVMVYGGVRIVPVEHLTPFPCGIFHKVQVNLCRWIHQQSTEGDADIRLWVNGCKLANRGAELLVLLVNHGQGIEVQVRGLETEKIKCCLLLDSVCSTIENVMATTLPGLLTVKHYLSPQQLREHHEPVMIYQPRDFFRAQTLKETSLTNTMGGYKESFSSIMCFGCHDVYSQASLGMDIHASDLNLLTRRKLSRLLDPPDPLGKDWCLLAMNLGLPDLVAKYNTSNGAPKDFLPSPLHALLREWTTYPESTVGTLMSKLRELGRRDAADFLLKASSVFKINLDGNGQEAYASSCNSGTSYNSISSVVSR

One may read the IC50 as the concentration at which inhibition is half-maximal. The term EC50 denotes the concentration giving half of the maximal effect. Regarding `O=C(COc1cccc2ccccc12)Nc1cccc(C(=O)O)c1`, the IC50 in [1] is 4.08 µM; in series [3], 23.3 µM. For the same compound, in series [2], the EC50 was 39.5 µM. Besides, the result in series [4], in series [5], in [9] and in series [10] was Active. Moreover, the result in [6], in series [7], in [8], in series [11], in series [12] and in series [13] was inactive. For the same compound, the result in series [15], in [18] and in series [19] was inactive. Also, the Activity result in series [14] is given as “Toxic”. For the same compound, the inhibition result in series [16] and in series [17] was “inactive” in each case.

Values taken from ChEMBL document CHEMBL4049413, “High-content screen using zebrafish (Danio rerio) embryos identifies a novel kinase activator and inhibitor” (Bioorg Med Chem Lett, 2017).
